In PMC12037726 (Nature Communications, 2025):

What was measured:
Mfd = molecular target: T1, Mfd (Escherichia coli, UniProt P30958); test: Isothermal titration calorimetry; assay type: binding, E. coli; details: ITC, 25 °C; no inhibitor
T1 sequence (P30958 1-1148): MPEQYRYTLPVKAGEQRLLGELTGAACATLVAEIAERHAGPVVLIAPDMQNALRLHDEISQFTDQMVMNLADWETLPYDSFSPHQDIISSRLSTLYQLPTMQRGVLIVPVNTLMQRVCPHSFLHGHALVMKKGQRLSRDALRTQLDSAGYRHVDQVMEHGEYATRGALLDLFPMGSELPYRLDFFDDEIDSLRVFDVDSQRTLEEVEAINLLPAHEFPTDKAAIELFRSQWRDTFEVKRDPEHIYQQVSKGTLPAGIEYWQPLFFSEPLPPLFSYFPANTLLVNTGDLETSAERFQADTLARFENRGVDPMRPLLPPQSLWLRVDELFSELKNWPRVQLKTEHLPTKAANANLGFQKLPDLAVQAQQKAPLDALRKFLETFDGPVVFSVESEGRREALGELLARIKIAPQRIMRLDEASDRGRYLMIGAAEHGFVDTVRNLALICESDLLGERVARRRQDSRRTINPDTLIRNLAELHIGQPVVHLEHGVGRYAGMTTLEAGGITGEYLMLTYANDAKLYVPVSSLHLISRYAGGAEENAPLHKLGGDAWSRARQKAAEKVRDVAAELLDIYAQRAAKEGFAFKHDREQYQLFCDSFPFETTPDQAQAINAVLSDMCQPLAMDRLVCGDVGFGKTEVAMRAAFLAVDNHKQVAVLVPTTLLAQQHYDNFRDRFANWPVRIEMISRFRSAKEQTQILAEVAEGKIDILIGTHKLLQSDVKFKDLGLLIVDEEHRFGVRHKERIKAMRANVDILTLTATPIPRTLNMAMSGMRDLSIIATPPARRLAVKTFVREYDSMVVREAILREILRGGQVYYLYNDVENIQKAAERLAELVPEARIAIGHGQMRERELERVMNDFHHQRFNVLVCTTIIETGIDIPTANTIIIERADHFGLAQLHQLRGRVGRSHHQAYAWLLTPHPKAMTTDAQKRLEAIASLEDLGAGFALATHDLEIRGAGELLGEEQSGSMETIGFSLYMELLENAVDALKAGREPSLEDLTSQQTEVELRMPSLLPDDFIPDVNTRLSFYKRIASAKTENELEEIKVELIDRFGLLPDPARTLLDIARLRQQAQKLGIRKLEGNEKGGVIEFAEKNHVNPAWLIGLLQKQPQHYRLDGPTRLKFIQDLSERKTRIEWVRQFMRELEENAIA
In short: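 Full-length E. coli Mfd (20 µM) in 0.1 M Tris, 0.2 M NaCl, 4% DMSO, pH 8 at 25 °C. Titrated with 20 injections of 2.5 µL of 200 µM test compound at 300 s intervals. For the competition run, Mfd was preincubated with test compound, then ATP (200 µM) binding was measured. A = Ka/Kapp. Performed in triplicate.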

K. pneumoniae ALE = test: Mouse lung infection, CFU in lung at 24 h; assay type: in vivo; details: MPN 10 mg/kg i.p.
In short: (§1)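 Nine-week-old female C57BL/6J mice were anaesthetized with ketamine (79 mg/kg) and xylazine (9 mg/kg) i.p. Infected intranasally with 1 × 10^7 CFU in 20 µL PBS from late-exponential cultures. MPN was given at 10 mg/kg i.p. At 24 h mice were killed and the left lung homogenized in PBS. Lung CFU were counted by serial dilution on LB agar and expressed as log CFU per gram.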

P. aeruginosa CIP27853 = test: Mouse lung infection, CFU in lung at 24 h; assay type: in vivo; details: MPN at 10 mg/ml, i.p.
K. pneumoniae ∆mfd = test: Mouse lung infection, CFU in lung at 24 h, ∆mfd mutant; assay type: in vivo; details: NF-NM102 6 mg/kg or MPN 10 mg/kg i.p.
HeLa cells = test: Cytotoxicity, CellTiter96 AQueous; assay type: cell-based, human; details: 1 h; MPN 10 and 100 µM, NM102 10 and 300 µM, NM102 nanoformulation 1.29 and 5.16 mM
In short: (§2)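 Cells grown in DMEM with 10% heat-inactivated FBS, 1 U/mL penicillin and 1 µg/mL streptomycin (37 °C, 5% CO2). At 70% confluency, trypsinised and seeded at 4 × 10^4 cells/well, then incubated overnight. Switched to antibiotic-free DMEM 2 h before assay. Exposed 1 h in HBSS with 10% DMSO or empty-nanoformulation controls. MTS reagent added for 1 h, A490 read. Reagent and compound backgrounds subtracted; normalised to untreated cells.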

[1] = tested on: K. pneumoniae ATCC 700603 wt; test: Mouse lung infection, CFU in lung at 24 h; assay type: in vivo; details: MPN 10 mg/kg i.p.
In short: as §1

Vero cells = test: Cytotoxicity, CellTiter96 AQueous; assay type: cell-based, monkey; details: 1 h; MPN 10 and 100 µM, NM102 10 and 300 µM, NM102 nanoformulation 1.29 and 5.16 mM
In short: as §2

Compound | Kd (Mfd) [µM] | effect on bacterial load in the lung (K. pneumoniae ALE) | decrease of bacterial load (P. aeruginosa CIP27853) [times] | effect on bacterial burden of the ∆mfd mutant (K. pneumoniae ∆mfd) | cytotoxicity (HeLa cells) | reduction of the bacterial load [1] [%] | cytotoxicity (Vero cells)
Nc1ncnc2c1ncn2[C@@H]1O[C@H](COP(=O)(O)OP(=O)(O)OP(=O)(O)O)[C@@H](O)[C@H]1O [ATP] | 145 ± 9 |  |  |  |  |  | 
C[C@@H](O)[C@H]1C(=O)N2C(C(=O)O)=C(S[C@@H]3CN[C@H](C(=O)N(C)C)C3)[C@H](C)[C@H]12 [MPN, meropenem] |  | no significant effect | 26 | inhibited | no toxicity | 93 | induced cytotoxicity
